Experimental findings from ChEMBL document CHEMBL1124270, “Quinolone antibacterial agents. Synthesis and structure-activity relationships of 8-substituted quinoline-3-carboxylic acids and 1,8-naphthyridine-3-carboxylic acids” (1988) are described below.

Common to all, as to type: functional
The test system of experiment [1] is Escherichia coli. The experiment is described as follows: Minimum concentration needed to produce linear DNA at an intensity relative to oxolinic at 10 ug/mL in Escherichia coli H560 in vitro. The gist of the method: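 DNA gyrase cleavage test, run as previously described: end point is the lowest drug level (µg/mL) that yields linear DNA at a band intensity matching oxolinic acid at 10 µg/mL. Values come from duplicate or triplicate experiments and are stated as accurate to ±50%.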

The subject of experiment [2] is Escherichia coli. The experiment is described as follows: Minimum inhibitory concentration against Escherichia coli H560 in vitro.
Experiment [3] deals with Escherichia coli. The experiment is described as follows: Minimum inhibitory concentration against Escherichia coli vogel in vitro.
The test system of the next experiment is Enterobacter cloacae. The experiment is described as follows: Minimum inhibitory concentration against Enterobacter cloacae HA 2646 in vitro.
For the next experiment, the system named is Klebsiella pneumoniae. The experiment is described as follows: Minimum inhibitory concentration against Klebsiella pneumoniae MGH-2 in vitro.
Experiment [4] deals with Mus musculus. The experiment is described as follows: In vivo potency against Escherichia coli vogel using mouse protection assay when given perorally. To be noted: po, read-out: PD50.
The subject of experiment [5] is Mus musculus. The experiment is described as follows: In vivo potency against Escherichia coli vogel using mouse protection assay when given subcutaneously. To be noted: sc, read-out: PD50.
For experiment [6], the system named is Staphylococcus aureus. The experiment is described as follows: In vivo potency against Staphylococcus aureus using mouse protection assay following p.o. administration. As to conditions: po, read-out: PD50.
For experiment [7], the system named is Staphylococcus aureus. The experiment is described as follows: In vivo potency against Staphylococcus aureus using mouse protection assay following s.c. administration. To be noted: sc, read-out: PD50.
Experiment [8] relates to Streptococcus pneumoniae. The experiment is described as follows: In vivo potency against Streptococcus pneumoniae using mouse protection assay following p.o. administration. As to conditions: po, read-out: PD50.
A further experiment has as its system Pseudomonas aeruginosa. The experiment is described as follows: Minimum inhibitory concentration against Pseudomonas aeruginosa UI-18 in vitro.
A further experiment has as its system Providencia rettgeri. The experiment is described as follows: Minimum inhibitory concentration against Providencia rettgeri H1771 in vitro.
In a further experiment the test system is Streptococcus pyogenes. The experiment is described as follows: Minimum inhibitory concentration against Streptococcus pyogenes C203 in vitro.
Experiment [9] deals with Streptococcus pneumoniae. The experiment is described as follows: Minimum inhibitory concentration against Streptococcus pneumoniae SV-1 in vitro.
The subject of experiment [10] is Staphylococcus aureus. The experiment is described as follows: Minimum inhibitory concentration against Staphylococcus aureus H228 in vitro.
The test system of experiment [11] is Staphylococcus aureus. The experiment is described as follows: Minimum inhibitory concentration against Staphylococcus aureus UC-76 in vitro.
In another experiment the test system is Enterococcus faecalis. The experiment is described as follows: Minimum inhibitory concentration against Streptococcus faecalis MGH-2 in vitro.
Experiment [12] has as its system Streptococcus pneumoniae. The experiment is described as follows: In vivo potency against Streptococcus pneumoniae using mouse protection assay following s.c. administration. To be noted: sc, read-out: PD50.

SMILES strings stand for the structures. Converted amounts (≈) assume the structure as drawn.

Take `NC1CCN(c2nc3c(cc2F)c(=O)c(C(=O)O)cn3C2CC2)C1` (centres undefined): in the experiment with Escherichia coli [1], the DNA cleavage conc (gyrase) stood at 1 µg/mL. Besides, the MIC came out at 6 ng/mL (≈ 0.0181 µM) with Escherichia coli [2]; 0.013 µg/mL (≈ 0.0391 µM) against Escherichia coli [3]; 0.05 µg/mL (≈ 0.15 µM) in the experiment on Enterobacter cloacae; 0.025 µg/mL (≈ 0.0752 µM) against Klebsiella pneumoniae; 0.05 µg/mL (≈ 0.15 µM) against Pseudomonas aeruginosa; 0.1 µg/mL (≈ 0.301 µM) against Providencia rettgeri. Besides, the minimum inhibitory concentration (MIC) in the experiment on Streptococcus pyogenes came to 0.2 µg/mL (≈ 0.602 µM); in the experiment with Streptococcus pneumoniae [9], 0.2 µg/mL (≈ 0.602 µM); against Staphylococcus aureus [10], 0.2 µg/mL (≈ 0.602 µM); in the experiment on Staphylococcus aureus [11] it was 0.013 µg/mL (≈ 0.0391 µM); against Enterococcus faecalis, 0.2 µg/mL (≈ 0.602 µM). The ED50 in the experiment on Mus musculus [4] is 2 mg/kg; in the experiment with Mus musculus [5], 0.6 mg/kg; in the experiment on Staphylococcus aureus [6] it was 7 mg/kg; with Staphylococcus aureus [7], 3 mg/kg; in the experiment on Streptococcus pneumoniae [8], 58 mg/kg; in the experiment on Streptococcus pneumoniae [12], 33 mg/kg.
Compound `CN(C)CC1CCN(c2nc3c(cc2F)c(=O)c(C(=O)O)cn3C2CC2)C1` (centres undefined) showed a DNA cleavage conc (gyrase) with Escherichia coli [1] of 0.75 µg/mL. The MIC came out at 50 ng/mL (≈ 0.134 µM) in the experiment with Escherichia coli [2]; 0.05 µg/mL (≈ 0.134 µM) in the experiment with Escherichia coli [3]; 0.1 µg/mL (≈ 0.267 µM) with Enterobacter cloacae; 0.2 µg/mL (≈ 0.534 µM) with Klebsiella pneumoniae; 0.4 µg/mL (≈ 1.07 µM) in the experiment on Pseudomonas aeruginosa; 0.8 µg/mL (≈ 2.14 µM) against Providencia rettgeri. The MIC was found to be 0.1 µg/mL (≈ 0.267 µM) in the experiment with Streptococcus pyogenes; 0.05 µg/mL (≈ 0.134 µM) with Streptococcus pneumoniae [9]; 0.1 µg/mL (≈ 0.267 µM) with Staphylococcus aureus [10]; 0.05 µg/mL (≈ 0.134 µM) in the experiment on Staphylococcus aureus [11]; 0.2 µg/mL (≈ 0.534 µM) against Enterococcus faecalis. For the same compound, the ED50 in the experiment with Mus musculus [4] was 2 mg/kg; with Mus musculus [5], 1 mg/kg; with Staphylococcus aureus [6] it was 31 mg/kg; with Staphylococcus aureus [7] it was 27 mg/kg; in the experiment with Streptococcus pneumoniae [8], 7 mg/kg; in the experiment on Streptococcus pneumoniae [12], 7 mg/kg.
With `Cl.Cl.NC1CCN(c2cc3c(cc2F)c(=O)c(C(=O)O)cn3C2CC2)C1` (centres undefined), the DNA cleavage conc (gyrase) in the experiment with Escherichia coli [1] was determined as 0.1 µg/mL. The MIC was found to be 6 ng/mL against Escherichia coli [2]; 0.025 µg/mL in the experiment with Escherichia coli [3]; 0.025 µg/mL against Enterobacter cloacae; 0.1 µg/mL against Klebsiella pneumoniae; 0.1 µg/mL against Pseudomonas aeruginosa; 0.1 µg/mL against Providencia rettgeri. The MIC against Streptococcus pyogenes came out at 0.1 µg/mL; in the experiment with Streptococcus pneumoniae [9], 0.05 µg/mL; against Staphylococcus aureus [10], 0.1 µg/mL; against Staphylococcus aureus [11], 0.025 µg/mL; in the experiment on Enterococcus faecalis, 0.1 µg/mL. The ED50 is 3 mg/kg with Mus musculus [4]; 0.5 mg/kg in the experiment with Mus musculus [5]; 49.5 mg/kg with Staphylococcus aureus [6]; 43 mg/kg with Streptococcus pneumoniae [8]; 4 mg/kg with Streptococcus pneumoniae [12].
`Cl.NC1CCN(c2c(F)cc3c(=O)c(C(=O)O)cn(C4CC4)c3c2F)C1` (centres undefined) came in with a DNA cleavage conc (gyrase) in the experiment on Escherichia coli [1] of 0.1 µg/mL. For the same compound, the MIC against Escherichia coli [2] was 6 ng/mL; in the experiment on Escherichia coli [3] it was 0.013 µg/mL; against Enterobacter cloacae, 0.025 µg/mL; with Klebsiella pneumoniae, 0.025 µg/mL; against Pseudomonas aeruginosa, 0.1 µg/mL; with Providencia rettgeri it was 0.05 µg/mL. The minimal inhibitory concentration (MIC) is 0.05 µg/mL against Streptococcus pyogenes; 0.05 µg/mL against Streptococcus pneumoniae [9]; 0.05 µg/mL against Staphylococcus aureus [10]; 0.025 µg/mL in the experiment with Staphylococcus aureus [11]; 0.05 µg/mL against Enterococcus faecalis. The ED50 came out at 1 mg/kg in the experiment on Mus musculus [4]; 0.2 mg/kg in the experiment on Mus musculus [5]; 7 mg/kg with Staphylococcus aureus [6]; 3 mg/kg in the experiment with Staphylococcus aureus [7]; 15 mg/kg in the experiment with Streptococcus pneumoniae [8]; 6 mg/kg with Streptococcus pneumoniae [12].
With `O=C(O)c1cn(C2CC2)c2cc(N3CCNCC3)c(F)cc2c1=O` [CIPROFLOXACIN], the MIC was 25 ng/mL (≈ 0.0754 µM) against Escherichia coli [2]; 0.1 µg/mL (≈ 0.302 µM) with Klebsiella pneumoniae; 0.4 µg/mL (≈ 1.21 µM) against Pseudomonas aeruginosa; 0.1 µg/mL (≈ 0.302 µM) with Providencia rettgeri; 0.8 µg/mL (≈ 2.41 µM) in the experiment on Streptococcus pyogenes; 1.6 µg/mL (≈ 4.83 µM) against Streptococcus pneumoniae [9]. For the same compound, the MIC against Staphylococcus aureus [10] amounted to 3.1 µg/mL (≈ 9.36 µM); with Staphylococcus aureus [11], 0.2 µg/mL (≈ 0.604 µM); against Enterococcus faecalis it was 0.8 µg/mL (≈ 2.41 µM). The ED50 is 1 mg/kg with Mus musculus [4]; 0.3 mg/kg in the experiment with Mus musculus [5]; 25 mg/kg in the experiment with Staphylococcus aureus [6]; 5 mg/kg with Staphylococcus aureus [7]; above 100 mg/kg in the experiment on Streptococcus pneumoniae [8]; 19 mg/kg with Streptococcus pneumoniae [12].
Take `Cl.NC1CCN(c2c(F)cc3c(=O)c(C(=O)O)cn(C4CC4)c3c2Cl)C1` (centres undefined) [CLINAFLOXACIN HYDROCHLORIDE]: the DNA cleavage conc (gyrase) in the experiment with Escherichia coli [1] is 0.5 µg/mL. For the same compound, the MIC in the experiment on Escherichia coli [2] came out at 6 ng/mL; in the experiment with Escherichia coli [3], 0.013 µg/mL; with Enterobacter cloacae, 0.025 µg/mL; in the experiment on Klebsiella pneumoniae, 0.025 µg/mL; against Pseudomonas aeruginosa, 0.05 µg/mL; against Providencia rettgeri it was 0.025 µg/mL. Further, the MIC against Streptococcus pyogenes amounted to 0.05 µg/mL; against Streptococcus pneumoniae [9] it was 0.05 µg/mL; against Staphylococcus aureus [10], 0.05 µg/mL; in the experiment on Staphylococcus aureus [11], 0.013 µg/mL; against Enterococcus faecalis, 0.05 µg/mL. The ED50 in the experiment on Mus musculus [4] was found to be 3 mg/kg; with Mus musculus [5], 0.6 mg/kg; with Staphylococcus aureus [6] it was 13 mg/kg; in the experiment with Staphylococcus aureus [7], 5 mg/kg; in the experiment with Streptococcus pneumoniae [8] it was 10 mg/kg; in the experiment with Streptococcus pneumoniae [12], 4 mg/kg.

By MIC is commonly meant the lowest concentration that inhibits growth of the organism. Higher therefore signals weaker potency.
